The text below walks through data of ChEMBL document CHEMBL1147483, “Novel p38 inhibitors with potent oral efficacy in several models of rheumatoid arthritis” (Bioorg Med Chem Lett, 2004).

For data set [1], the target named is Mitogen-activated protein kinase 14 (Mus musculus, UniProt P47811). As to the kind of experiment: Inhibition of murine phosphorylated His-Mitogen-activated protein kinase p38 alpha.
Data set [2] concerns Mus musculus. As to the kind of experiment: Inhibition of LPS induced TNF-alpha release in mice following p.o. administration. It counts as functional. Set-up: concentration or dose not given beside the values. The essentials:
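LPS (20 mg/kg) given i.v. 1 h after dosing. Blood taken 1 h later; plasma TNF-α by mouse-specific ELISA. Reported as % inhibition or as ED50 (mg/kg p.o.).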

For data set [3], the species on record is Homo sapiens. Nature of the data set: Inhibition of LPS/IFN-gamma stimulated TNF-alpha release in human peripheral blood mononuclear cells after 3h of incubation. Type of data set: functional, cell-based. The essentials:
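Human PBMCs from healthy volunteers incubated with inhibitor and stimulated with LPS/IFN-γ for 3 h. TNF-α in supernatants measured by ELISA; IC50 derived.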

Data set [4] in a line: Oral bioavailability. The note with it: rat, in vivo. It counts as ADME, organism-based.
In data set [5] the target is Prostaglandin G/H synthase 1 (Homo sapiens, UniProt P23219). Nature of the data set: Inhibition of human prostaglandin G/H synthase 1, COX-1.
Sequence of Prostaglandin G/H synthase 1 (P23219 whole entry): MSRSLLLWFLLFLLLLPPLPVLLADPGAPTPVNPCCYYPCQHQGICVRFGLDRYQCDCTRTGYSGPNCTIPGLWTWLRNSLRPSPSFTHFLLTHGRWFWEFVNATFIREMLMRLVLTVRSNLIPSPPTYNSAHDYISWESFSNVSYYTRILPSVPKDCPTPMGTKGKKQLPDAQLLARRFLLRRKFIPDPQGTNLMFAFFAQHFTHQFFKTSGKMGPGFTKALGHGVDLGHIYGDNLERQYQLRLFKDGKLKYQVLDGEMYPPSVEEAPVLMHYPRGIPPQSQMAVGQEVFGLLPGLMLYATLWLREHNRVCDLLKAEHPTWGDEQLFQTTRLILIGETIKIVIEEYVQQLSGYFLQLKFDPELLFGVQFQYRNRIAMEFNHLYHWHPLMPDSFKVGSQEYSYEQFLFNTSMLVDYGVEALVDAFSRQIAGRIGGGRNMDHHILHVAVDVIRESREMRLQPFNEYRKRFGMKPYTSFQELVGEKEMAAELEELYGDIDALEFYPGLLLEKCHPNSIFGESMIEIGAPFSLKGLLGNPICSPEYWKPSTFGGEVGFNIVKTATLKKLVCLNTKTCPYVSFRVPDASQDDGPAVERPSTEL
In data set [6] the target is T1, Cytochrome P450 1A2 (Homo sapiens, UniProt P05177).
T1 sequence (P05177 whole entry): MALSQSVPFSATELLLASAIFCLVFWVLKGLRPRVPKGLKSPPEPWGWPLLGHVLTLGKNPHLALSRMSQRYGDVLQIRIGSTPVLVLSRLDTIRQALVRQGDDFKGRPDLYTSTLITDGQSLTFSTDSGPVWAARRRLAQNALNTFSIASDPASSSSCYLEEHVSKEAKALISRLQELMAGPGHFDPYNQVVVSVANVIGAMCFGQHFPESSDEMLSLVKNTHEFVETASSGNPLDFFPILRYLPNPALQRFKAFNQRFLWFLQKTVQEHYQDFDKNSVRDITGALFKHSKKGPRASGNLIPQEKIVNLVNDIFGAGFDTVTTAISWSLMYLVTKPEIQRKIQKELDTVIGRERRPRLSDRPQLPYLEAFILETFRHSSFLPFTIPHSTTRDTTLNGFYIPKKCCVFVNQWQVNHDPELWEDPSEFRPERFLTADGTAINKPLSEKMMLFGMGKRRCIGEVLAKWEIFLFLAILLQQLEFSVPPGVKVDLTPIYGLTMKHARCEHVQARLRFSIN
Nature of the data set: Inhibition of human cytochrome P450 1A2. It counts as ADME.

A short description of data set [7]: Half life was determined. To be noted: rat, in vivo. It counts as ADME, organism-based.
The target of data set [8] is Insulin-like growth factor 1 receptor (Homo sapiens, UniProt P08069). As to the kind of experiment: Inhibition of human insulin-like growth factor I receptor. An outline of the steps: (§1)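 In-house kinase selectivity panel against human kinases; IC50 (µM) determined.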
Data set [9] concerns the target Proto-oncogene tyrosine-protein kinase Src (Homo sapiens, UniProt P12931). Nature of the data set: Inhibition of human c-Src. An outline of the steps: as §1
Data set [10] concerns Mus musculus. As to the kind of experiment: Dose required to inhibit of LPS (20 mg/kg, injected i.v. 1 hr […] dosing) induced TNF-alpha release in mice upon oral administration. It counts as functional.
Data set [11] deals with Vascular endothelial growth factor receptor 2 (Homo sapiens, UniProt P35968). As to the kind of experiment: Inhibition of human vascular endothelial growth factor receptor 2. An outline of the steps:
as §1

For data set [12], the target named is Mitogen-activated protein kinase 8 (Homo sapiens, UniProt P45983). Nature of the data set: Inhibition of human c-Jun N-terminal kinase 1. The essentials: as §1
Data set [13] concerns the target Tyrosine-protein kinase ABL1 (Homo sapiens, UniProt P00519). Nature of the data set: Inhibition of human c-Abl. The essentials: as §1
Data set [14] deals with Cytochrome P450 2D6 (Homo sapiens, UniProt P10635). As to the kind of experiment: Inhibition of human cytochrome P450 2D6. Type of data set: ADME.
Sequence of Cytochrome P450 2D6 (P10635 whole entry): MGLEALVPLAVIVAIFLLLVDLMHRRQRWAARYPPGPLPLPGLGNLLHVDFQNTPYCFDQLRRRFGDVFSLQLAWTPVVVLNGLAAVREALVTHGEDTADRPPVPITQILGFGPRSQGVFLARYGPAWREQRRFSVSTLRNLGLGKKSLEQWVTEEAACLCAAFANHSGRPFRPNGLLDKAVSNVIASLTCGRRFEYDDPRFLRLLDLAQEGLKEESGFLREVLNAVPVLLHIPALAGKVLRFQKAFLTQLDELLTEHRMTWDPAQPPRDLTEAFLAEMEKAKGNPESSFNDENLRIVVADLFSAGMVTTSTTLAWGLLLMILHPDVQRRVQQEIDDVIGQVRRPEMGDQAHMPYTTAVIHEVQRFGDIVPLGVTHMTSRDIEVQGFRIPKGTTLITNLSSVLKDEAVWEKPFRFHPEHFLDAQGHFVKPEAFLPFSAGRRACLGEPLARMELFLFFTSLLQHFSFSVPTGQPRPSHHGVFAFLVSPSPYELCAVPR
Data set [15] deals with Mast/stem cell growth factor receptor Kit (Homo sapiens, UniProt P10721). As to the kind of experiment: Inhibition of human c-Kit kinase. An outline of the steps: as §1
For data set [16], the system named is Rattus norvegicus. As to the kind of experiment: Dose required to inhibit bovine nasalseptum type II collagen induced arthritis in rats after administration on day 13. It counts as functional. To be noted: 312 h. The essentials: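 Female WAG×BUF/F1 rats immunized intradermally with bovine nasal septum type II collagen in Freund's incomplete adjuvant; swelling starts ~10 days after immunization. Oral dosing once daily for 10 days, beginning day 13 when swelling was nearly maximal. ED50 (mg/kg p.o.) derived for inhibition of joint swelling.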

Data set [17] concerns the target Cytochrome P450 2C9 (Homo sapiens, UniProt P11712). Nature of the data set: Inhibition of human cytochrome P450 2C9. Type of data set: ADME.
The target in data set [18] is Cytochrome P450 3A4 (Homo sapiens, UniProt P08684). As to the kind of experiment: Inhibition of human cytochrome P450 3A4. It counts as ADME.
Sequence of Cytochrome P450 3A4 (P08684 whole entry): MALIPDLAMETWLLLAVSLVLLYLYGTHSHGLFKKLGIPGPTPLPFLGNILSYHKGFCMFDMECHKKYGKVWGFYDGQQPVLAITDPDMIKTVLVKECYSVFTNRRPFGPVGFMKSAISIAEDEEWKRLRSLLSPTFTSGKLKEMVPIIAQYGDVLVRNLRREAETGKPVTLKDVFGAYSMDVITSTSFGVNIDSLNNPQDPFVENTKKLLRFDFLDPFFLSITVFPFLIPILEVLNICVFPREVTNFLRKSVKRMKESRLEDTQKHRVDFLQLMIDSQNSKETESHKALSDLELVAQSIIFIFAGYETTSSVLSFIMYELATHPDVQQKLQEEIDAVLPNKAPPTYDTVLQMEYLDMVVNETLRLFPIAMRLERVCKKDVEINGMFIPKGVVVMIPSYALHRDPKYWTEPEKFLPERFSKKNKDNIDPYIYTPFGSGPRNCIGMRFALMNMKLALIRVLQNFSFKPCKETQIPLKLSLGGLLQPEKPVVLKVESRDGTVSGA
The test system of data set [19] is Rattus norvegicus. Nature of the data set: Percent swelling of joints in rats immunized with Mycobacterium tuberculosis was determined on day 20 after 25 mg/kg peroral administration. Type of data set: functional. To be noted: route oral. The essentials:
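Female Wistar rats (adjuvant-induced arthritis) immunized with Mycobacterium tuberculosis on day 0; compounds given orally at 25 mg/kg twice daily (2 × 25 mg/kg p.o. per day) from day 14 to day 20; joint swelling measured on day 20 and expressed as % swelling.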

In data set [20] the target is Cyclin-dependent kinase 1 (Homo sapiens, UniProt P06493). Nature of the data set: Inhibition of human cyclin-dependent kinase 1. An outline of the steps: as §1
Sequence of Cyclin-dependent kinase 1 (P06493 whole entry): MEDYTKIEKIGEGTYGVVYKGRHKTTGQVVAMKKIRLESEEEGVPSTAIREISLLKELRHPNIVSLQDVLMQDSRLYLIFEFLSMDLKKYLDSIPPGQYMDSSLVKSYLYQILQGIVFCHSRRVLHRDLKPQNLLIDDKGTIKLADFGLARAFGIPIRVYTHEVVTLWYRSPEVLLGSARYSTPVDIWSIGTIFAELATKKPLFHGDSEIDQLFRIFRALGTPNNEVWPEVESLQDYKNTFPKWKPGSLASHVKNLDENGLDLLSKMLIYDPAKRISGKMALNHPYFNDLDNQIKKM
For data set [21], the target named is Mitogen-activated protein kinase 9 (Homo sapiens, UniProt P45984). As to the kind of experiment: Inhibition of human c-Jun N-terminal kinase 2. An outline of the steps: as §1
Sequence of Mitogen-activated protein kinase 9 (P45984 whole entry): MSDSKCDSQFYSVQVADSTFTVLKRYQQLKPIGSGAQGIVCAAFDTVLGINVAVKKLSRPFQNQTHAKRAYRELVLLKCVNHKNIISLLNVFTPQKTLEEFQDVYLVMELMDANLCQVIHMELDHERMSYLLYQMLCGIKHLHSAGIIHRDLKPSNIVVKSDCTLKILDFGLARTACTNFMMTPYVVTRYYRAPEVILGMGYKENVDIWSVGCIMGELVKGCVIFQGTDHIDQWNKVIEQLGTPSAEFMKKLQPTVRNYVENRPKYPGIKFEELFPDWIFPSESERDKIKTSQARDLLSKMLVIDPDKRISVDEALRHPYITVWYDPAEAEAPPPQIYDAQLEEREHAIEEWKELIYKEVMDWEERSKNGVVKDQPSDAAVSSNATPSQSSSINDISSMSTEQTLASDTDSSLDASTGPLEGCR
The target of data set [22] is RAF proto-oncogene serine/threonine-protein kinase (Homo sapiens, UniProt P04049). As to the kind of experiment: Inhibition of human RAF proto-oncogene serine/threonine-protein kinase. The essentials: as §1
Data set [23] addresses Hepatocyte growth factor receptor (Homo sapiens, UniProt P08581). Nature of the data set: Inhibition of human Met proto-oncogene tyrosine kinase.
Data set [24] deals with T2, Epidermal growth factor receptor (Homo sapiens, UniProt P00533). Nature of the data set: Inhibition of human Epidermal growth factor receptor, HER-1.
The target in data set [25] is T2, Epidermal growth factor receptor. Nature of the data set: Inhibition of human epidermal growth factor receptor.

Sequence of Cytochrome P450 2C9 (P11712 whole entry): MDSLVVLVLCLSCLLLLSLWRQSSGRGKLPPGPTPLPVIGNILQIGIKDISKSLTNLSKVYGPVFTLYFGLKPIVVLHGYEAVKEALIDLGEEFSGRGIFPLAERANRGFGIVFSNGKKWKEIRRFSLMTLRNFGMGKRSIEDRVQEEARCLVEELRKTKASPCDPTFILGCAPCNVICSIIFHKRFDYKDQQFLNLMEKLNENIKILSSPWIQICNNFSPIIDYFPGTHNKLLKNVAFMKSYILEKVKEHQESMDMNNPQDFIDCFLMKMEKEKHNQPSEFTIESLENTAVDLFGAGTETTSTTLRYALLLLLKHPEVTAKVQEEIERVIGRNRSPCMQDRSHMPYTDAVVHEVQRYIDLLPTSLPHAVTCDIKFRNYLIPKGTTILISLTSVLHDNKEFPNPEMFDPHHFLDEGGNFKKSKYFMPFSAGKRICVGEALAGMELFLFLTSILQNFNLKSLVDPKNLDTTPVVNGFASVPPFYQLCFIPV
Sequence of Proto-oncogene tyrosine-protein kinase Src (P12931 2-536 limits assumed): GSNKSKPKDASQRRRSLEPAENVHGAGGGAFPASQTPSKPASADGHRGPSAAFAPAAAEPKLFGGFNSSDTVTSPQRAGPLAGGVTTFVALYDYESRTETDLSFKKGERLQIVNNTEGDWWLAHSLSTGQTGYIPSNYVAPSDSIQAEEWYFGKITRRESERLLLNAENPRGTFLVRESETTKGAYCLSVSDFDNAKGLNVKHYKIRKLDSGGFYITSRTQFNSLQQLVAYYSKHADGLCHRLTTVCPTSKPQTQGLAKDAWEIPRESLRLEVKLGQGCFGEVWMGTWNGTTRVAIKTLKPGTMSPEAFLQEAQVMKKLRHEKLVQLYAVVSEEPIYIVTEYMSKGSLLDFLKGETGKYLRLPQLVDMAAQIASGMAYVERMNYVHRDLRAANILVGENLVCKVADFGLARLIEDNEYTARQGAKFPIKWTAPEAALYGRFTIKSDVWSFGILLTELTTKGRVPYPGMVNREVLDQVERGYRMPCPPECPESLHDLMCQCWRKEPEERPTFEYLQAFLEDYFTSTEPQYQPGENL
Sequence of Mitogen-activated protein kinase 14 (P47811 whole entry): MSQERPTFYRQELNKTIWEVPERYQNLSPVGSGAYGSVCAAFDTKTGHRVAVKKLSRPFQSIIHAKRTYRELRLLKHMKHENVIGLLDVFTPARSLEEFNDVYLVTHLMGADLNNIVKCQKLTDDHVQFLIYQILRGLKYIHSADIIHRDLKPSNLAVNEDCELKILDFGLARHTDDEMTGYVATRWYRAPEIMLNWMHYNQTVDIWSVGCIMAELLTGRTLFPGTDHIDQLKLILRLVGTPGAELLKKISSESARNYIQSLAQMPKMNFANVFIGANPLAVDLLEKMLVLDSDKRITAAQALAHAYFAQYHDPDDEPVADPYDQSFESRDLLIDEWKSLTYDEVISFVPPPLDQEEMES
Sequence of Tyrosine-protein kinase ABL1 (P00519 whole entry): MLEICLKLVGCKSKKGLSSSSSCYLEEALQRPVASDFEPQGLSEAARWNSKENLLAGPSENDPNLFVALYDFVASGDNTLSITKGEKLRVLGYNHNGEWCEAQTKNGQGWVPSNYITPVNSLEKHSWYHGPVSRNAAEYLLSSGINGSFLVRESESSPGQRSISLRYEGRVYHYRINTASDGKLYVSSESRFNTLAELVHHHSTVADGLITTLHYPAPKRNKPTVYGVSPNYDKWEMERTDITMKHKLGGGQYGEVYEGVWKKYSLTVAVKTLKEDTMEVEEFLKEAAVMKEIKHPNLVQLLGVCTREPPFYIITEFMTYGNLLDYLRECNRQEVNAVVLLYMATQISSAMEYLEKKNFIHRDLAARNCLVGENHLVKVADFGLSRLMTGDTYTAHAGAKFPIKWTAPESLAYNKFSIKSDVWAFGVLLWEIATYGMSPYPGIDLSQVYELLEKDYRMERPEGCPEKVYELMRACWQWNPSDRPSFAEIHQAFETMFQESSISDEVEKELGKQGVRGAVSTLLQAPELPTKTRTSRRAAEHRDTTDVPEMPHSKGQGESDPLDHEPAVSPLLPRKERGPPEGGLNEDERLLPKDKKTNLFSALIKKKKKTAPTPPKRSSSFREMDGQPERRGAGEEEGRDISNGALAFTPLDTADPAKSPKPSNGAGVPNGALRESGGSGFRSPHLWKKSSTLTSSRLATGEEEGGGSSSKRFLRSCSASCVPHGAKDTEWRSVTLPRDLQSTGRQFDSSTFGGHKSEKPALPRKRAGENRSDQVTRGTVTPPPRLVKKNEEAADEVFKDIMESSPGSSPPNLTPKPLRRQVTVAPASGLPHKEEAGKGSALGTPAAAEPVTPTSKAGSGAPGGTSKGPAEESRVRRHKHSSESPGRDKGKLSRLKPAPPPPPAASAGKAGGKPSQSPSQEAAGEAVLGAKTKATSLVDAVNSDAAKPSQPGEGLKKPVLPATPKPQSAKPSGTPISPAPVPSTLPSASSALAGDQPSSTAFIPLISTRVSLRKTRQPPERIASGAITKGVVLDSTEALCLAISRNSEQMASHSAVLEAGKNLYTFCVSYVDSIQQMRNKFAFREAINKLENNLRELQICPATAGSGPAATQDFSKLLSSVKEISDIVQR

Broadly, the IC50 is the concentration that inhibits the measured activity by half. The Inhibition is the relative decrease from the control value, in per cent. `FC(F)(F)c1cccc(-c2nc(C3CCNCC3)cn2-c2ccnc(NC3CCCCC3)n2)c1`: the values for the IC50 in data set [1] and in data set [3] were 0.008 µM and 0.002 µM, respectively. The compound also had an Inhibition in data set [2] of 77%.
Broadly, the bioavailability is dose-corrected exposure relative to a reference, in per cent. Regarding `C[C@H](Nc1nccc(-c2[nH]c(C3(O)CCN(C)CC3)nc2-c2ccc(F)cc2)n1)c1ccccc1`, the IC50 is 0.002 µM in data set [1] and 0.0001 µM in data set [3]. Further, the Inhibition in [2] is given as 83%. Besides, the bioavailability in data set [4] came out at 10%.
Usually half-life stands for how long it takes for the measured level to halve. By ED50 is commonly meant the dose that gives a 50% effect, or the effect in half of the subjects. `CN1CCC(O)(c2cn(-c3ccnc(NC4CCCC4)n3)c(-c3cccc(C(F)(F)F)c3)n2)CC1`: the IC50 in data set [5] was above 80 µM; in data set [6], above 2 µM; in data set [8], above 10 µM; in data set [1], 0.029 µM; in data set [9], above 10 µM; in data set [11], above 10 µM. For the same compound, the IC50 is above 10 µM in [12]; above 10 µM in [13]; above 2 µM in data set [14]; above 10 µM in data set [15]; above 2 µM in data set [17]; above 2 µM in [18]. The results for the IC50 in data set [3], in data set [20] and in [21] were 0.001 µM, above 10 µM and 4.66 µM, respectively. This compound had a half-life in [7] of 3.5 h. The ED50 is 1.07 mg/kg in [10] and 9.51 mg/kg in data set [16]. The Inhibition in [2] stood at 94%. The bioavailability in data set [4] was 23.2%. In data set [19], this compound came in with a Swelling of 58%.
Turning to `C[C@H](Nc1cc(-c2sc(C3(O)CCN(C)CC3)nc2-c2ccc(F)cc2)ccn1)c1ccccc1`, the half-inhibitory concentration (IC50) is 0.005 µM in data set [1] and 0.001 µM in [3]. The same compound returned an Inhibition in data set [2] of 94%.
For the compound `CN1CCN(c2ccc3c(n2)nc(-c2ccc(F)cc2)n3-c2ccnc(NC3CCCC3)n2)CC1`, the half-inhibitory concentration (IC50) in [5] is above 80 µM; in data set [6], above 2 µM; in data set [8] it was above 10 µM; in data set [1], 0.015 µM; in data set [9] it was above 10 µM; in data set [11], above 10 µM. Also, the IC50 in [12] is 1.5 µM; in data set [13] it was above 10 µM; in [14], above 2 µM; in data set [15], above 10 µM; in data set [22] it was above 10 µM; in data set [17], above 2 µM. Also, the IC50 in data set [18] was above 2 µM; in data set [3] it was 0.001 µM; in data set [20], above 10 µM; in data set [21] it was 0.047 µM; in data set [23] it was above 10 µM. In addition, in data set [7], the half-life was 4.1 h. Besides, the median effective dose (ED50) in data set [10] came out at 1.41 mg/kg; in [16] it was 4.22 mg/kg. This compound also yielded an Inhibition in [2] of 94%. Moreover, the bioavailability in [4] was 72.8%. In [19], this compound showed a Swelling of 55%.
Consider `CN1CCC(O)(c2nc(-c3ccc(F)cc3)c(-c3ccncc3)[nH]2)CC1`, for which the half-maximal inhibitory concentration (IC50) in [3] is 0.015 µM.
Turning to `C[C@H](Nc1cc(-c2[nH]c(C3(O)CCN(C)CC3)nc2-c2ccc(F)cc2)ccn1)c1ccccc1`, the half-inhibitory concentration (IC50) amounted to 0.007 µM in data set [1] and 0.003 µM in [3]. Further, the Inhibition in data set [2] came out at 42%.
In data set [3], `CN1CCC(O)(c2nc(-c3ccc(F)cc3)c(-c3ccncc3)o2)CC1` gave a half-inhibitory concentration (IC50) of 0.18 µM.
As for `Fc1ccc(-c2nc(C3CCNCC3)cn2-c2ccnc(NC3CCCCC3)n2)cc1`, the IC50 was determined as 0.005 µM in [1] and 0.0008 µM in [3]. In data set [2], this compound displayed an Inhibition of 29%.
As to `C[C@H](Nc1cc(-c2oc(C3(O)CCN(C)CC3)nc2-c2ccc(F)cc2)ccn1)c1ccccc1`, the IC50 was determined as 0.009 µM in data set [1] and 0.003 µM in data set [3]. Also, the Inhibition in [2] turned out to be 21%.
In the case of `C[C@H](Nc1cc(-c2sc(C3CCN(C)CC3)nc2-c2ccc(F)cc2)ccn1)c1ccccc1`, the half-maximal inhibitory concentration (IC50) in data set [5] is above 80 µM; in data set [6] it was above 2 µM; in data set [24], 1.1 µM; in [8], above 10 µM; in [1], 0.018 µM; in data set [9], 8 µM. Also, the half-maximal inhibitory concentration (IC50) in data set [11] is 1.7 µM; in [12], 1.9 µM; in [13], above 10 µM; in data set [14], above 2 µM; in [15] it was above 10 µM; in [25], 0.7 µM. Further, the half-maximal inhibitory concentration (IC50) in [22] was 2.1 µM; in data set [17] it was above 2 µM; in data set [18] it was above 2 µM; in data set [3] it was 0.0006 µM; in data set [20] it was above 10 µM; in [21], 0.261 µM. In addition, in data set [23], the concentration for half-maximal inhibition (IC50) was above 10 µM. The compound further gave a half-life in [7] of 12.5 h. Besides, the figures for the 50% effective dose (ED50) in data set [10] and in data set [16] were 2.06 mg/kg and 7 mg/kg, respectively. Besides, in data set [2], the Inhibition worked out at 88%. Further, the bioavailability in data set [4] was 20.3%. The compound also returned a Swelling in [19] of 57%.
`CN1CCC(O)(c2nc(-c3ccc(F)cc3)c(-c3ccncc3)s2)CC1`: the half-inhibitory concentration (IC50) in data set [3] is 0.145 µM.
`C[C@H](Nc1nccc(-n2cc(C3(O)CCN(C)CC3)nc2-c2ccc(F)cc2)n1)c1ccccc1`: in [1], the half-inhibitory concentration (IC50) was determined as 0.004 µM. In data set [2], this compound gave an Inhibition of 94%.
In the case of `C[C@H](Nc1nccc(-n2c(-c3ccc(F)cc3)nc3nc(N4CCN(C)CC4)ccc32)n1)c1ccccc1`, the concentration for half-maximal inhibition (IC50) in [1] turned out to be 0.006 µM; in [3], 0.001 µM. Also, the Inhibition in data set [2] is 83%.
As for `C[C@H](Nc1nccc(-c2oc(C3(O)CCN(C)CC3)nc2-c2ccc(F)cc2)n1)c1ccccc1`, the IC50 in data set [1] came out at 0.011 µM; in [3], 0.008 µM. This compound gave an Inhibition in [2] of 19%.
